{"source": "ChEMBL document CHEMBL3232834", "about": "“Synthesis of novel building blocks of benzosuberone bearing coumarin moieties and their evaluation as potential anticancer agents” (Eur J Med Chem, 2014)", "key": {"[1]": {"tested_on": "A549", "experiment": "In vitro cytotoxicity against human A549 cells assessed as growth inhibition by MTT assay", "format": "functional, cell-based", "method_in_brief": "(§1)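 Human tumour lines A549 (alveolar adenocarcinoma), HeLa (cervical), MDA-MB-231 and MCF7 (breast adenocarcinoma), plus normal embryonic kidney HEK293, all ATCC-sourced, grown in 96-well plates. Growth inhibition read as cell-mediated reduction of tetrazolium salt (MTT) to formazan, with doxorubicin as standard. IC50 (µM) calculated from absorbance dose-response curves.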"}, "[2]": {"tested_on": "HeLa", "experiment": "In vitro cytotoxicity against human HeLa cells assessed as growth inhibition by MTT assay", "format": "functional, cell-based", "method_in_brief": "as §1"}, "[3]": {"tested_on": "MDA-MB-231", "experiment": "In vitro cytotoxicity against human MDA-MB-231 cells assessed as growth inhibition by MTT assay", "format": "functional, cell-based", "method_in_brief": "as §1"}, "[4]": {"tested_on": "MCF7", "experiment": "In vitro cytotoxicity against human MCF7 cells assessed as growth inhibition by MTT assay", "format": "functional, cell-based", "method_in_brief": "as §1"}, "[5]": {"tested_on": "HEK293", "experiment": "In vitro cytotoxicity against HEK293 cells assessed as growth inhibition by MTT assay", "format": "cell-based", "details": "Homo sapiens", "method_in_brief": "as §1"}}}
{"molecule": "O=c1oc2ccccc2c2c1CCCc1ccccc1-2", "values": [{"measurement": "IC50", "setting": "[1]", "result": 3.35, "unit": "µM"}, {"measurement": "IC50", "setting": "[2]", "result": 14.1, "unit": "µM"}, {"measurement": "IC50", "setting": "[3]", "result": 16.8, "unit": "µM"}, {"measurement": "IC50", "setting": "[4]", "result": 9.63, "unit": "µM"}, {"measurement": "IC50", "setting": "[5]", "result": "> 200", "unit": "µM"}]}
{"molecule": "Cc1cc2c(cc1C)-c1c(c(=O)oc3ccc(Cl)cc13)CCC2", "values": [{"measurement": "IC50", "setting": "[1]", "result": 10.8, "unit": "µM"}, {"measurement": "IC50", "setting": "[2]", "result": 12.7, "unit": "µM"}, {"measurement": "IC50", "setting": "[3]", "result": 13.3, "unit": "µM"}, {"measurement": "IC50", "setting": "[4]", "result": 15.8, "unit": "µM"}, {"measurement": "IC50", "setting": "[5]", "result": "> 200", "unit": "µM"}]}
{"molecule": "COc1cc2c(cc1OC)-c1c(c(=O)oc3ccccc13)CCC2", "values": [{"measurement": "IC50", "setting": "[1]", "result": "> 200", "unit": "µM"}, {"measurement": "IC50", "setting": "[2]", "result": 6.72, "unit": "µM"}, {"measurement": "IC50", "setting": "[3]", "result": 4.87, "unit": "µM"}, {"measurement": "IC50", "setting": "[4]", "result": "> 200", "unit": "µM"}, {"measurement": "IC50", "setting": "[5]", "result": "> 200", "unit": "µM"}]}
{"molecule": "COc1cccc2c1C(=O)c1c(O)c3c(c(O)c1C2=O)C[C@@](O)(C(=O)CO)C[C@@H]3O[C@H]1C[C@H](N)[C@H](O)[C@H](C)O1", "note": "[DOXORUBICIN]", "values": [{"measurement": "IC50", "setting": "[5]", "result": "> 200", "unit": "µM"}]}
